The target of assay [1] is T1, Breast cancer type 1 susceptibility protein (Homo sapiens, UniProt P38398). Nature of the assay: Inhibition of BRCT domain of His-tagged BRCA1 after 1 min by competitive fluorescence polarization assay. For orientation: Fluorescence polarisation rises when a labelled molecule tumbles more slowly, as on binding a larger partner.
Target sequence in this assay (P38398 whole entry, the tested form may be a part): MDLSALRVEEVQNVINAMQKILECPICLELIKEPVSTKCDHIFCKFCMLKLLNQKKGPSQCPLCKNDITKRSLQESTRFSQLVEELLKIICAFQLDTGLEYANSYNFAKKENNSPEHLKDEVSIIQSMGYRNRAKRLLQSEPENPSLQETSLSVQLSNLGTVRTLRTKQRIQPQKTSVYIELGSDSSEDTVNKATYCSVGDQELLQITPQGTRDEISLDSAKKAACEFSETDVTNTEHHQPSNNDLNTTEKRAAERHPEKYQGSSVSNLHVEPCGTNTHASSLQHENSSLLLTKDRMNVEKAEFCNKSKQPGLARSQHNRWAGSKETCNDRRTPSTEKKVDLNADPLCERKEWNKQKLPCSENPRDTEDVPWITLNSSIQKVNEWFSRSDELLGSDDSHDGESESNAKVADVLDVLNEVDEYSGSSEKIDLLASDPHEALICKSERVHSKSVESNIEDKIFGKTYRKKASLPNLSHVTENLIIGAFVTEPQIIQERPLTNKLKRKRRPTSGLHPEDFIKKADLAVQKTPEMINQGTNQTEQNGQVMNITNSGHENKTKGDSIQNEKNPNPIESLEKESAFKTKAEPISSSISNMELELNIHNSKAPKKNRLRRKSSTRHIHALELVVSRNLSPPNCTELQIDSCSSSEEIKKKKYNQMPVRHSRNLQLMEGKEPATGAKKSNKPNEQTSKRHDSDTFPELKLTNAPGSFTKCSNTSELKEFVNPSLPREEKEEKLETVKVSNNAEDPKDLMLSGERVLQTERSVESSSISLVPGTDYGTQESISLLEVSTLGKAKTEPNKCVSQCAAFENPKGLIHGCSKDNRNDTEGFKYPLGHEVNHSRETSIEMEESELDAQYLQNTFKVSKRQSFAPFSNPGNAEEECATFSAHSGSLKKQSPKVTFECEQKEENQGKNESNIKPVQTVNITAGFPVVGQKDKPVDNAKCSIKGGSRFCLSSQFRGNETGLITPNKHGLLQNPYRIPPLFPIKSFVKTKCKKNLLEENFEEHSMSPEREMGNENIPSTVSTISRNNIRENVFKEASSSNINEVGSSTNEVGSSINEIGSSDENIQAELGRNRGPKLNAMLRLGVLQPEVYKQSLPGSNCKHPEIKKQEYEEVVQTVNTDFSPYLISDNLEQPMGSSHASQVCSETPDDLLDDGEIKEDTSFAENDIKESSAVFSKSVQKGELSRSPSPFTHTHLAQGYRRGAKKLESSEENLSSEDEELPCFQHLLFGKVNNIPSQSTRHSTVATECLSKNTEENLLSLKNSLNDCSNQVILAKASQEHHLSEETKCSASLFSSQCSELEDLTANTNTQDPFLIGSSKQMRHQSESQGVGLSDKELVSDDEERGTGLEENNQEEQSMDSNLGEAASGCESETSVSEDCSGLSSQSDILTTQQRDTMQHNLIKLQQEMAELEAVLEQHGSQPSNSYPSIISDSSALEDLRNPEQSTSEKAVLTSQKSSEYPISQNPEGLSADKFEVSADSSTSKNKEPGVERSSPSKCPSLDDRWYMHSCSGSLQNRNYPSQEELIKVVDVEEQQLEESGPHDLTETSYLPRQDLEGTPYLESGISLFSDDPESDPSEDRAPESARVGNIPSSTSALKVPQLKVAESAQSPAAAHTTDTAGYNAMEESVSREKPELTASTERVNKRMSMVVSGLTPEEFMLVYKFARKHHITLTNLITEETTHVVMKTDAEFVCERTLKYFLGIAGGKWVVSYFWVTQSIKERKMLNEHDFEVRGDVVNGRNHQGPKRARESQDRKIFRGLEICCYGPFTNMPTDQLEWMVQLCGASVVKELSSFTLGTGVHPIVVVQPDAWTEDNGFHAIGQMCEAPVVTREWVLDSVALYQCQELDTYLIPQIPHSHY
For assay [2], the target named is T1, Breast cancer type 1 susceptibility protein. Nature of the assay: Displacement of phospho-BACH1 protein from BRCT domain of BRCA1 at 0.5 to 5000 uM by PAGE analysis. The gist of the method: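 Phospho-BACH1 peptide immobilized on streptavidin–agarose beads was incubated with BRCT-BRCA1 together with the competing peptide mimics. Beads were then isolated and the bound protein resolved by polyacrylamide gel electrophoresis, followed by phosphor-screen exposure. Relative band intensities were quantified, and pulldown IC50 values were obtained by curve fitting.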
Target sequence in this assay (P38398 whole entry, looked up, the tested form may be a part): as the sequence (P38398 whole entry, the tested form may be a part) above

Here are results for 9 molecules from ChEMBL document CHEMBL2016434, “Exploiting the P-1 pocket of BRCT domains toward a structure guided inhibitor design” (ACS Med Chem Lett, 2011).

Activity calls are given as the source filed them. The rule behind the calls is not given here. Non-standard residues stand in square brackets, D forms with d. Residues, ends and D or L forms follow the SMILES beside them. *: point of attachment. Benzoyl(3-Ph) = O=C(c1cccc(-c2ccccc2)c1)*; 2Nal = N[C@@H](Cc1ccc2ccccc2c1)C(=O)O; d2Nal = N[C@H](Cc1ccc2ccccc2c1)C(=O)O; Pentanoyl(5-Ph) = O=C(CCCCc1ccccc1)*; Butanoyl(4-Ph) = O=C(CCCc1ccccc1)*; Hydrocinnamoyl = O=C(CCc1ccccc1)*; pS = N[C@@H](COP(=O)(O)O)C(=O)O; X1 = O=C(C/C=C/c1ccccc1)*

For orientation: Ki means the equilibrium dissociation constant of an inhibitor or competing ligand from its target. Lower therefore signals higher affinity.

Molecule `CC(=O)N[C@@H](Cc1ccc2ccccc2c1)C(=O)N[C@@H](COP(=O)(O)O)C(=O)N1CCC[C@H]1C(=O)N[C@H](C(=O)N[C@@H](Cc1ccccc1)C(N)=O)[C@@H](C)O` (Ac-[2Nal][pS]PTF-NH2) had a Ki in assay [1] of 1240 nM.

In assay [1], `CC(=O)N[C@@H](Cc1ccc2ccccc2c1)C(=O)N[C@@H](COP(=O)(O)O)C(=O)N1CCC[C@H]1C(=O)N[C@H](C(=O)N[C@@H](Cc1ccccc1)C(N)=O)C(C)C` (Ac-[2Nal][pS]PVF-NH2) returned a Ki of 540 nM.

Regarding `CC(=O)N[C@@H](Cc1ccc2ccccc2c1)C(=O)N[C@@H](COP(=O)(O)O)C(=O)N1CCC[C@H]1C(=O)N[C@H](C(=O)N[C@@H](Cc1ccccc1)C(=O)O)C(C)C` (Ac-[2Nal][pS]PVF-OH), in assay [1], the Ki worked out at 130 nM.

Regarding `CC(=O)N[C@H](Cc1ccc2ccccc2c1)C(=O)N[C@@H](COP(=O)(O)O)C(=O)N1CCC[C@H]1C(=O)N[C@H](C(=O)N[C@@H](Cc1ccccc1)C(N)=O)[C@@H](C)O` (Ac-[d2Nal][pS]PTF-NH2), the Ki in assay [1] is 19400 nM.

`CC(C)[C@H](NC(=O)[C@@H]1CCCN1C(=O)[C@H](COP(=O)(O)O)NC(=O)CCc1ccccc1)C(=O)N[C@@H](Cc1ccccc1)C(=O)O` (Hydrocinnamoyl-[pS]PVF-OH) yielded a Ki in assay [1] of 100 nM.

For the molecule `CC(C)[C@H](NC(=O)[C@@H]1CCCN1C(=O)[C@H](COP(=O)(O)O)NC(=O)C/C=C/c1ccccc1)C(=O)N[C@@H](Cc1ccccc1)C(=O)O` (X1-[pS]PVF-OH), the Ki in assay [1] was found to be 40 nM. Besides, in assay [2], the outcome was Active.

`CC(C)[C@H](NC(=O)[C@@H]1CCCN1C(=O)[C@H](COP(=O)(O)O)NC(=O)c1cccc(-c2ccccc2)c1)C(=O)N[C@@H](Cc1ccccc1)C(=O)O` ({Benzoyl(3-Ph)}-[pS]PVF-OH): the inhibition constant (Ki) in assay [1] worked out at 80 nM. In addition, the result in assay [2] was Active.

In assay [1], `CC(C)[C@H](NC(=O)[C@@H]1CCCN1C(=O)[C@H](COP(=O)(O)O)NC(=O)CCCc1ccccc1)C(=O)N[C@@H](Cc1ccccc1)C(=O)O` ({Butanoyl(4-Ph)}-[pS]PVF-OH) returned a Ki of 500 nM.

In the case of `CC(C)[C@H](NC(=O)[C@@H]1CCCN1C(=O)[C@H](COP(=O)(O)O)NC(=O)CCCCc1ccccc1)C(=O)N[C@@H](Cc1ccccc1)C(=O)O` ({Pentanoyl(5-Ph)}-[pS]PVF-OH), the Ki in assay [1] stood at 12000 nM.
